This is a sample that favours compounds with a hit; in the whole collection about 2.5% have one here.
Rce1 inhib = yeast Rce1p protease inhibitors, primary screen, biochemical, fluorescence, cell-free homogeneous; CAAX prenyl protease 2 (Saccharomyces cerevisiae (strain ATCC 204508 / S288c)), Q03530; yeast membranes, quenched prenylated peptide cleavage fluorescence; calls only; 290,000 compounds, 0.27% hits;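 active = fall in fluorescence gain of 50% or more versus controls, with final raw signal at or below 3038400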
Target sequence (Q03530 whole entry, looked up): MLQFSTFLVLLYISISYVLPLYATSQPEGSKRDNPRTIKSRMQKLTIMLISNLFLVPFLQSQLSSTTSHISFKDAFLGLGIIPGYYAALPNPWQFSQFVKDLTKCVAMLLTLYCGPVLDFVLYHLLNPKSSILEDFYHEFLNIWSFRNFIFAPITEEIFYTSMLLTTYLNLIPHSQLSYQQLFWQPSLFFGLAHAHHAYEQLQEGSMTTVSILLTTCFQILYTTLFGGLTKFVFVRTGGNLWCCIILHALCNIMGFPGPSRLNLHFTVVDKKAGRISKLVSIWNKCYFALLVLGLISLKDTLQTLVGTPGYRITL
MEKK2 mut-MEK5 = MEK5 binding signal on mutant MEKK2 PB1, primary screen, biochemical, multiplex bead flow cytometry, Alexa488-MEK5 | Alexa488-MEK5 binding to MEKK2 mutant | percent response, % at 10 µM | 290,000 compounds, 0.35% hits; in the data active = percent response above about 24%, passing the limit was not always enough
MEKK2wt PB1 HTS = modulators of MEK5 binding to wildtype MEKK2, primary screen, biochemical, multiplex bead flow cytometry, Alexa488-MEK5; Mitogen-activated protein kinase kinase kinase 2 (Homo sapiens), Q9Y2U5; binding response (% of control), % at 10 µM; AID 1531, 2009; Alexa488-MEK5 binding to MEKK2 WT; actives lie on both sides; 290,000 compounds, 1.1% hits; in the data active = binding response below about 67% or above about 130%
T cell HTS = modulators of CD8 T cell-vesicle binding, primary screen, mouse 2C CD8+ T cells, flow cytometry. response (vesicle binding), % at 7 µM. 2C CD8+ T cell-vesicle binding; hits give low values. 330,000 compounds, 0.068% hits;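 active = response, share of CD8 T cells binding vesicles, and their 90th percentile fluorescence all below set limits, cut at about 80% in these data, passing the limit was not always enough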;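 also: values below 100% mean blocked vesicle binding to the CD8+ T cells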
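Read-out – percent CD8+ FL2 mean versus row control · System – murine 2C transgenic CD8+ T lymphocytes · Times – 1.5 h cell–vesicle binding at 37 °C, then 20 min icy labelling · Control set – naked vesicles low, QL9 vesicles with vehicle high · Detection – cytometric PE anti-B7-1 and Alexa647 anti-CD8 signals after 1% paraformaldehyde fixation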
UCH37 DUB inh = inhibitors of human UCH37 deubiquitinase, primary screen, biochemical, Ub-AMC cleavage, fluorescence. purified proteasome/UCH37. inhibition, % (no concentration beside the values). 330,000 compounds, 0.33% hits. AID 588478, 2011;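 active = mean inhibition over replicate wells above about 20%, limit read from the data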
Target sequence (Q9Y5K5 whole entry, looked up): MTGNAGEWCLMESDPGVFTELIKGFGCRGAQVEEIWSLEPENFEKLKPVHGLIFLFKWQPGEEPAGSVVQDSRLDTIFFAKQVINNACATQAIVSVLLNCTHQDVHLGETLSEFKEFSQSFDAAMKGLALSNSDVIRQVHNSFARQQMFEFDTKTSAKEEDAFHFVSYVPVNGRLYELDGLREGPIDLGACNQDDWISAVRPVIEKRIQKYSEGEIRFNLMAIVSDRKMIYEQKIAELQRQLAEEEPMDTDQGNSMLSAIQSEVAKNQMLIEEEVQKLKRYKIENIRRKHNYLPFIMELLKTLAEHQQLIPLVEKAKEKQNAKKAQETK
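Test system – human UCH37 enzyme supplied as purified proteasome complex · Incubation – 30 min preincubation with enzyme, 25 min cleavage at room temperature · Detection – AMC fluorescence from Ub-AMC cleavage, excitation 355 nm, emission 460 nm · Benchmarks – no-proteasome wells (full inhibition) and compound-free wells (no inhibition)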
MEKK3 PB1 HTS = modulators of MEKK3-MEK5 PB1 binding, primary screen, biochemical, wildtype MEKK3, multiplex bead flow cytometry, Alexa488-MEK5. binding response (% of control), % at 10 µM. bead-based flow cytometry, Alexa488-MEK5 binding to MEKK3; actives lie on both sides; 0 = blocked by unlabeled MEK5, 100 = vehicle. 290,000 compounds, 1.4% hits;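 active = binding response more than 3 SD above or below the average of its plate-row segment, actives on both sides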;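 also: Alexa488 bead fluorescence after subtracting the streptavidin-only scavenger bead signal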
MEKK2wt confirm = modulators of MEK5 binding to wildtype MEKK2, confirmation, biochemical, single concentration, multiplex bead flow cytometry; shares compounds with MEKK3 PB1 HTS; 5,900 compounds, 2.4% hits; Alexa488-MEK5 binding to MEKK2 WT; actives lie on both sides; binding response (% of control), % at 10 µM; AID 1892, 2009; in the data active = binding response below about 16% or above about 210%; inactive = in between
MEKK2mut confirm = mutant MEKK2 PB1-MEK5 binding signal retest – biochemical, single concentration, multiplex bead flow cytometry, confirmation; 5,900 compounds, 2% hits; percent response, % at 10 µM; Alexa488-MEK5 binding to MEKK2 mutant; shares compounds with MEKK3 PB1 HTS; AID 1893, 2009; in the data active = percent response mostly above about 71%, no sharp cut-off; inactive = mostly below about 38%;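 also: higher means compound restores mutant binding toward wildtype level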
MEKK3 confirm = MEKK3 wild-type PB1 binding to MEK5, inhibitors, confirmation, biochemical, bead multiplex flow cytometry, single concentration, wildtype; shares compounds with MEKK3 PB1 HTS; Alexa488-MEK5 binding to MEKK3; hits give low values; binding response (% of control), % at 10 µM; 5,900 compounds, 1.8% hits;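 active = binding response below 72% of control, or above a set upper limit, though filed actives all read lower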;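 also: lower values mean stronger disruption of MEK5 binding to MEKK3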
A number is an active result; i = inactive; nt = not tested or not shown; + = active, no number; [ ] = dose if it differs, or a comment.

SMILES | Rce1 inhib | MEKK2 mut-MEK5 | MEKK2wt PB1 HTS | T cell HTS | UCH37 DUB inh | MEKK3 PB1 HTS | MEKK2wt confirm | MEKK2mut confirm | MEKK3 confirm
Cn1c(Cn2cnc([N+](=O)[O-])n2)nnc1SCC(=O)Nc1ccccc1 | i | i | i | i | nt | 144 | i | i | i
COc1ccc(C2=NN(C(=O)c3cccs3)C(c3ccccc3O)C2)cc1 (stereo not drawn) | i | i | i | i | i | 50[inhibitor] | i | i | i
CCOc1cc(N2CCOCC2)c(OCC)cc1NC(=O)CN1CCCC1 | i | i | i | i | i | 132.0 | i | i | i
O=C(c1sc(N2CCOCC2)nc1-c1ccccc1)N1CCCCC1 | i | i | i | i | i | 131 | i | i | i
CN(C)C(=O)COC(=O)/C=C/c1cn(-c2ccccc2)nc1-c1cccs1 | i | i | i | i | i | i | nt | nt | nt
COc1ccc(C(=O)Nc2ccccc2C(=O)NCCCn2ccnc2)cc1 | i | i | i | nt | i | 122 | i | i | i
COc1cc([N+](=O)[O-])ccc1-c1ccc(/C=N\n2cnnc2)o1 | i | i | i | i | nt | i | nt | nt | nt
COc1ccccc1C(=O)NCCC(=O)Nc1cccnc1 | i | i | i | i | i | 73.0[inhibitor] | i | i | i
COC(=O)C1=C(C)NC2=C(C(=O)CCC2)C1c1coc2ccccc2c1=O (stereo not drawn) | i | i | i | i | i | i | nt | nt | nt
Cc1cc([N+](=O)[O-])cc2c1NC(=O)C2(O)N1CCCCCC1 (stereo not drawn) | i | i | i | i | nt | 163.0 | i | i | i
Clc1ccc(OCCOCCOc2cccc3cccnc23)c(Br)c1 | i | i | i | i | i | 137.0 | i | i | i
O=C(/C=N/O)NCc1ccncc1 | i | i | i | i | nt | 123 | i | i | i
c1ccc(Cn2nnc3c(NCC4CCCO4)ncnc32)cc1 (stereo not drawn) | i | i | i | i | i | 61[inhibitor] | i | i | i
O=C(C[n+]1ccccc1)NN=Cc1cc(Br)ccc1O | nt | nt | nt | nt | i | nt | nt | nt | nt
COc1ccc(C2=NN(S(C)(=O)=O)C(c3ccc4nccnc4c3)C2)cc1 (stereo not drawn) | i | i | nt | i | i | 1.0[inhibitor] | i | i | i
COc1ccccc1Nc1nnc(SCc2cc(=O)n3cc(C)ccc3n2)s1 | nt | i | i | i | i | 142 | i | i | i
CCN(C(=O)CSc1ncccc1C(=O)Oc1cccc([N+](=O)[O-])c1)c1cccc(C)c1 | i | i | i | i | i | 138 | i | i | i
CCOc1cc(N2CCOCC2)c(OCC)cc1NC(=O)c1ccc(OC)cc1 | i | i | i | i | i | i | nt | nt | nt
Cc1ccc2nc(N(CCCN(C)C)C(=O)c3sc4ccccc4c3Cl)sc2c1 | i | i | 155 | i | i | 133 | i | i | i
Cc1nnc(SCC(=O)NNC(=O)c2ccc(Br)cc2)n1C | i | 557 | 717 | i | i | i | i | i | i
COc1cc(C=c2sc(=CC(=O)C(C)(C)C)[nH]c2=O)cc(OC)c1OC | nt | nt | nt | nt | i | nt | nt | nt | nt
CC(=O)Nc1nc(C)c(C(C)=O)s1 | i | i | 3.0[inhibitor] | i | i | 2.0[inhibitor] | i | i | i
Cc1ccc(C(=O)N/C(=C\c2cccs2)C(=O)NCCc2c[nH]c3ccccc23)cc1C | i | i | i | i | i | i | nt | nt | nt
Cn1c(SCC(=O)NNC(=O)c2ccc(Br)cc2)nnc1-c1cccnc1 | i | i | i | i | i | i | nt | nt | nt
COC(=O)N/N=C/c1cc(C)n(-c2ccccc2)c1C | i | i | 1.0[inhibitor] | i | nt | 1.0[inhibitor] | i | i | i
SMILES | Rce1 inhib | MEKK2 mut-MEK5 | MEKK2wt PB1 HTS | T cell HTS | UCH37 DUB inh | MEKK3 PB1 HTS | MEKK2wt confirm | MEKK2mut confirm | MEKK3 confirm
Cc1cccc(NC(=S)NCCCN2CCOCC2)c1 | i | i | i | i | i | 138 | i | i | i
Cc1ccc(NC(=O)C2=CCN(S(=O)(=O)c3ccc(F)cc3)CC2)cc1 | i | i | i | i | i | i | nt | nt | nt
C/C=C1\COC(C(=O)NCCN2CCCC2)(C(F)(F)F)C=C1C=C1CCCCC1 (stereo not drawn) | i | i | 141.0 | i | i | i | i | i | i
Cc1ccc(-c2ccc(C=NN3C(=O)C4C5C=CC(C6CC56)C4C3=O)o2)c([N+](=O)[O-])c1 (stereo not drawn) | nt | nt | nt | nt | i | nt | nt | nt | nt
COc1cc2[nH]c3c(N4CCN(c5ccc(Cl)cc5)CC4)ncnc3c2cc1OC | i | 24 | 157 | i | i | i | i | i | i
CCOc1nc(Nc2ccc(F)cc2)nc(N2CCN(c3ccc(OC)cc3)CC2)n1 | i | i | i | i | i | i | nt | nt | nt
O=C(Nc1ccccc1-c1nc2ccccc2[nH]1)c1ccc(S(=O)(=O)N2CCCCC2)cc1 | i | i | i | nt | i | i | nt | nt | nt
CC(=NN1CCN(Cc2ccccc2)CC1)c1ccc(Br)cc1 | nt | nt | nt | nt | i | nt | nt | nt | nt
CCN(CC)CCN(C(=O)c1ccc(S(=O)(=O)N2CCCCC2)cc1)c1nc2cc3c(cc2s1)OCO3 | i | i | i | i | i | 132.0 | i | i | i
Cc1ccccc1NC(=O)COC(=O)C1(C)CC1(Cl)Cl (stereo not drawn) | i | i | 1.0[inhibitor] | i | i | 2.0[inhibitor] | i | i | i
COc1ccc(NC(=O)CSc2nnc(Cn3cnc([N+](=O)[O-])n3)n2C)cc1 | i | i | i | i | i | 41[inhibitor] | i | i | i
S=C(Nc1ccc(Br)cc1Cl)N1CCCC1 | i | i | i | i | i | i | nt | nt | nt
CN=c1scc(C)n1N=Cc1cc(Br)c(O)c(OC)c1 | nt | nt | nt | nt | i | nt | nt | nt | nt
Nc1nonc1-n1nnc(C(=O)NN=Cc2ccncc2)c1CSc1ccccc1 | nt | nt | nt | nt | i | nt | nt | nt | nt
CCN1CCN(c2cc(C)c3cc(NC(=O)CCC(=O)N4CCN(c5ccccc5OC)CC4)ccc3n2)CC1 | i | i | i | i | i | i | nt | nt | nt
CCCOc1ccc(N2C(=O)CC(NNC(=O)c3ccc(COc4ccccc4)o3)C2=O)cc1 (stereo not drawn) | i | i | i | i | i | 142.0 | i | i | i
COc1cc(C=NNc2nc(N3CCCC3)nc(N3CCCC3)n2)ccc1OCc1ccccc1F | nt | nt | nt | nt | i | nt | nt | nt | nt

Screening results from PubChem.
